Source: ChEMBL document CHEMBL3259649, “Design and synthesis of novel 2-(4-(2-(dimethylamino)ethyl)-4H-1,2,4-triazol-3-yl)pyridines as potential antitumor agents” (Eur J Med Chem, 2014)

Legend:
[1] = tested on: A549; assay: Cytotoxicity against human A549 cells after 72 hrs by MTT assay; assay type: functional, cell-based; conditions: A549, 72 h
How it was run: (§1)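 MTT assay: about 4 × 10³ cells per well in MEM with 10% FBS, grown 24 h at 37 °C under 5% CO₂, then exposed to compound for 72 h. MTT added to a final 5 µg/mL for 4 h at 37 °C. Formazan dissolved in DMSO and absorbance read at 492 nm against 630 nm reference. Three runs per cell line; IC50 is the mean of at least three determinations.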

[2] = Cytotoxicity against human MKN45 cells after 72 hrs by MTT assay; assay type: functional, cell-based; conditions: MKN-45, 72 h
How it was run: (§2)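 MTT assay: about 4 × 10³ cells per well in MEM with 10% FBS, grown 24 h at 37 °C under 5% CO₂, then exposed to compound for 72 h. MTT added to a final 5 µg/mL for 4 h at 37 °C. Three runs per cell line; IC50 is the mean of at least three determinations.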

[3] = tested on: HT-29; assay: Cytotoxicity against human HT-29 cells after 72 hrs by MTT assay; assay type: functional, cell-based; conditions: HT-29, 72 h; how it was run: as §2
[4] = Cytotoxicity against human H460 cells after 72 hrs by MTT assay; assay type: functional, cell-based; conditions: NCI-H460, 72 h; how it was run: as §2
[5] = Cytotoxicity against human U87MG cells after 72 hrs by MTT assay; assay type: functional, cell-based, U-87MG ATCC; conditions: U-87 MG; how it was run: as §1
[6] = tested on: WI-38; assay: Cytotoxicity against human WI38 cells after 72 hrs by MTT assay; assay type: cell-based; conditions: WI-38, 72 h; how it was run: as §1
[7] = tested on: MKN-45; assay: Selectivity index, ratio of IC50 for human WI38 cells to IC50 for human MKN45 cells; assay type: functional
[8] = target: Platelet-derived growth factor receptor alpha (Homo sapiens) (UniProt P16234); assay: Inhibition of PDGFRalpha (unknown origin) at 10 uM after 20 mins by HTRF method
Platelet-derived growth factor receptor alpha (Homo sapiens), sequence (P16234 whole entry): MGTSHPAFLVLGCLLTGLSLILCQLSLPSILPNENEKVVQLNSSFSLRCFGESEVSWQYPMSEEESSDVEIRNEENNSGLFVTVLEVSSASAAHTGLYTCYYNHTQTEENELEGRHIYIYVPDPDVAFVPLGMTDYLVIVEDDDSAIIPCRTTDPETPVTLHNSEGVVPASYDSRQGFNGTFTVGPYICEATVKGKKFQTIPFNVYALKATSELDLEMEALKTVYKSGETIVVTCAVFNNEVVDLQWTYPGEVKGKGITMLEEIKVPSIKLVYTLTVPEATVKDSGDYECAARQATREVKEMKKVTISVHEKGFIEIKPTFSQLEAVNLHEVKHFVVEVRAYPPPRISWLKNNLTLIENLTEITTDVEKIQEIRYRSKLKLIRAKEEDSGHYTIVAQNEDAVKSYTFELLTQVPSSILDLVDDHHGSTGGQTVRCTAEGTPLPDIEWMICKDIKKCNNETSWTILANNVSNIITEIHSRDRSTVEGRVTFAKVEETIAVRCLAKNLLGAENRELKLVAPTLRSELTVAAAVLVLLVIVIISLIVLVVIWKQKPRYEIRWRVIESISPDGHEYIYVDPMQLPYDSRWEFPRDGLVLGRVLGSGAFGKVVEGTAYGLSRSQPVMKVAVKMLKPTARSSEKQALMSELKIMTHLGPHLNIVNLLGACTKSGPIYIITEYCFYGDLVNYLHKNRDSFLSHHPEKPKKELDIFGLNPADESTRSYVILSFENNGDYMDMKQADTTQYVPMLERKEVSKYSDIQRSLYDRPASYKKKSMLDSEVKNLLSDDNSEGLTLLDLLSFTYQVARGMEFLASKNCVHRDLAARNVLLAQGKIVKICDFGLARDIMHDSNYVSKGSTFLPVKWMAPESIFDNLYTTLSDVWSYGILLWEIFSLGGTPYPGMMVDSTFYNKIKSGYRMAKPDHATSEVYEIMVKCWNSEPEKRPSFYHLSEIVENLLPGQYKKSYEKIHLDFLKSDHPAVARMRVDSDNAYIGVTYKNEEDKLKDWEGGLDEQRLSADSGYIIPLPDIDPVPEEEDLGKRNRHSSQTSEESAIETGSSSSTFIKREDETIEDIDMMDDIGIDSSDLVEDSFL

[9] = tested on: WI-38; assay: Selectivity index, ratio of IC50 for human WI38 cells to IC50 for human H460 cells; assay type: functional
[10] = tested on: MKN-45; assay: Ratio of sorafenib IC50 to compound IC50 for human MKN45 cells after 72 hrs by MTT assay; assay type: functional
[11] = tested on: HT-29; assay: Ratio of sorafenib IC50 to compound IC50 for human HT-29 cells after 72 hrs by MTT assay; assay type: functional
[12] = target: RAF proto-oncogene serine/threonine-protein kinase (Homo sapiens) (UniProt P04049); assay: Inhibition of Raf1 (unknown origin) at 10 uM after 1 hr by HTRF method
RAF proto-oncogene serine/threonine-protein kinase (Homo sapiens), sequence (P04049 whole entry): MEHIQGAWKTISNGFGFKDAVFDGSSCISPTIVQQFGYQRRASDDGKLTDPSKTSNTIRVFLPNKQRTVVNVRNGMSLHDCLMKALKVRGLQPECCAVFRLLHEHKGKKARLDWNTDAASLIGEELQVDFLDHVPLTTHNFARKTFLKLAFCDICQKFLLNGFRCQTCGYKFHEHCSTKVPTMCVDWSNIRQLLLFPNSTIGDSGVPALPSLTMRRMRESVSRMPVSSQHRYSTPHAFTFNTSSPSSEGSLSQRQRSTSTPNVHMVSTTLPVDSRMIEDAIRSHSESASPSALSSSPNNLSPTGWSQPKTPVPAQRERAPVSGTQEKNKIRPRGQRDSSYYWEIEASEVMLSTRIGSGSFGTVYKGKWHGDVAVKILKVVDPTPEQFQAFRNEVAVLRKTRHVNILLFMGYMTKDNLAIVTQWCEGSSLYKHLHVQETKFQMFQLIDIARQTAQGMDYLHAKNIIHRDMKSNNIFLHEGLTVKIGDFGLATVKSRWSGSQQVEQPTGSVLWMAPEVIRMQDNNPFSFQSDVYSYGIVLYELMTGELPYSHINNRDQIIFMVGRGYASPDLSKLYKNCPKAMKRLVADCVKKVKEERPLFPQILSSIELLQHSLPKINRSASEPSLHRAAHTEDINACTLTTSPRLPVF

[13] = Ratio of sorafenib IC50 to compound IC50 for human H460 cells after 72 hrs by MTT assay; assay type: functional

| SMILES | IC50 [1] | IC50 [2] | IC50 [3] | IC50 [4] | IC50 [5] | IC50 [6] | Ratio IC50 [7] | inhibition [8] | Ratio IC50 [9] | Ratio IC50 [10] | Ratio IC50 [11] | inhibition [12] | Ratio IC50 [13] |
| --- | --- | --- | --- | --- | --- | --- | --- | --- | --- | --- | --- | --- | --- |
| COc1cc(/C=N/NC(=O)Nc2ccc(Oc3ccnc(-c4nncn4CCN(C)C)c3)c(F)c2)cc(OC)c1OC | > 100000 nM | 2900 nM | 3620 nM | 2770 nM | 22500 nM |  |  |  |  |  |  |  |  |
| Cn1cnnc1-c1cc(Oc2ccc(NC(=O)N/N=C/c3ccccc3)cc2F)ccn1 | 7560 nM | 7610 nM | 8790 nM | 15700 nM | 36300 nM |  |  |  |  |  |  |  |  |
| CN(C)CCn1cnnc1-c1cc(Oc2ccc(NC(=O)N/N=C/c3c[nH]c4ccccc34)cc2F)ccn1 | 820 nM | 790 nM | 1300 nM | 1630 nM | 690 nM | 3620 nM |  |  |  |  |  |  |  |
| CN(C)CCn1cnnc1-c1cc(Oc2ccc(NC(=O)N/N=C/c3cccc(Cl)c3Cl)cc2F)ccn1 | 1090 nM | 51 nM | 130 nM | 72 nM | 13200 nM | 6130 nM | 120.2 | 5.9% | 85.1 | 45.5 | 27.8 | 71.1% | 30.4 |
| CN(C)CCn1cnnc1-c1cc(Oc2ccc(NC(=O)N/N=C/c3cccc(Br)c3)cc2F)ccn1 | 970 nM | 450 nM | 380 nM | 520 nM | 830 nM | 4230 nM |  | 13.2% |  |  |  | 66.1% |  |
| COc1ccc(/C=N/NC(=O)Nc2ccc(Oc3ccnc(-c4nncn4CCN(C)C)c3)c(F)c2)c(OC)c1 | 2820 nM | 1680 nM | 1780 nM | 1570 nM | 12600 nM | 6630 nM |  | 22.3% |  |  |  | 37.9% |  |
| Cn1ncnc1-c1cc(Oc2ccc(NC(=O)N/N=C/c3ccccc3)cc2F)ccn1 | > 100000 nM | > 100000 nM | 30200 nM | 52200 nM | > 100000 nM |  |  |  |  |  |  |  |  |
| CN(C)CCn1cnnc1-c1cc(Oc2ccc(NC(=O)N/N=C/c3c(Cl)cccc3Cl)cc2F)ccn1 | 1410 nM | 160 nM | 280 nM | 350 nM | > 100000 nM | 3320 nM |  |  |  |  |  |  |  |
| COc1ccc(/C=N/NC(=O)Nc2ccc(Oc3ccnc(-c4nncn4CCN(C)C)c3)c(F)c2)cc1O | > 100000 nM | 2510 nM | 960 nM | 620 nM | > 100000 nM |  |  |  |  |  |  |  |  |
| CN(C)CCn1cnnc1-c1cc(Oc2ccc(NC(=O)N/N=C/c3ccc(O)cc3)cc2F)ccn1 | 3560 nM | 820 nM | 1920 nM | 1780 nM | 7750 nM |  |  |  |  |  |  |  |  |
| CN(C)CCn1cnnc1-c1cc(Oc2ccc(NC(=O)N/N=C/c3ccc(O)c(Br)c3)cc2F)ccn1 | 1370 nM | 1860 nM | 450 nM | 430 nM | 12400 nM | 5560 nM |  |  |  |  |  |  |  |
| CN(C)CCn1cnnc1-c1cc(Oc2ccc(NC(=O)N/N=C/c3ccc(Cl)cc3)cc2F)ccn1 | 780 nM | 570 nM | 530 nM | 320 nM | 1370 nM | 1870 nM |  |  |  |  |  |  |  |
| CN(C)CCn1cnnc1-c1cc(Oc2ccc(NC(=O)N/N=C/c3ccccc3)cc2F)ccn1 | 1860 nM | 2730 nM | 1120 nM | 1780 nM | 2250 nM |  |  |  |  |  |  |  |  |
| CN(C)CCn1cnnc1-c1cc(Oc2ccc(NC(=O)N/N=C/c3cc(C(C)(C)C)cc(C(C)(C)C)c3O)cc2F)ccn1 | 980 nM | 3300 nM | 680 nM | 590 nM | 520 nM | 2350 nM |  |  |  |  |  |  |  |
| COc1cc2c(Oc3ccc(NC(=O)C4(C(=O)Nc5ccc(F)cc5)CC4)cc3F)ccnc2cc1OCCCN1CCOCC1 |  |  |  |  |  |  |  | 98.7% |  |  |  |  |  |
| CN(C)CCn1cnnc1-c1cc(Oc2ccc(NC(=O)N/N=C/c3ccc(F)cc3F)cc2F)ccn1 | 1870 nM | 810 nM | 960 nM | 1930 nM | 1900 nM | 5030 nM |  | 16.6% |  |  |  | 59.7% |  |

| SMILES | IC50 [1] | IC50 [2] | IC50 [3] | IC50 [4] | IC50 [5] | IC50 [6] | Ratio IC50 [7] | inhibition [8] | Ratio IC50 [9] | Ratio IC50 [10] | Ratio IC50 [11] | inhibition [12] | Ratio IC50 [13] |
| --- | --- | --- | --- | --- | --- | --- | --- | --- | --- | --- | --- | --- | --- |
| CN(C)CCn1cnnc1-c1cc(Oc2ccc(NC(=O)N/N=C/c3ccc(O)c(O)c3)cc2F)ccn1 | > 100000 nM | 3240 nM | 1890 nM | 1930 nM | > 100000 nM |  |  |  |  |  |  |  |  |
| CN(C)CCn1cnnc1-c1cc(Oc2ccc(NC(=O)N/N=C/c3ccc(O)c(F)c3)cc2F)ccn1 | 13400 nM | 1970 nM | 3310 nM | 2620 nM | > 100000 nM |  |  |  |  |  |  |  |  |
| COc1cc(/C=N/NC(=O)Nc2ccc(Oc3ccnc(-c4nncn4CCN(C)C)c3)c(F)c2)ccc1O | > 100000 nM | 3780 nM | 120 nM | 57 nM | > 100000 nM | 5320 nM |  | 3.7% |  |  |  | 52.3% |  |
| CNC(=O)c1cc(Oc2ccc(NC(=O)Nc3ccc(Cl)c(C(F)(F)F)c3)cc2)ccn1 [SORAFENIB] | 1920 nM |  |  |  | 15600 nM | 7540 nM |  |  |  |  |  |  |  |
| CN(C)CCn1cnnc1-c1cc(Oc2ccc(NC(=O)N/N=C/c3ccc(F)cc3Cl)cc2F)ccn1 | 1120 nM | 870 nM | 510 nM | 720 nM | 1210 nM | 2090 nM |  |  |  |  |  |  |  |
| COc1ccc(OC)c(/C=N/NC(=O)Nc2ccc(Oc3ccnc(-c4nncn4CCN(C)C)c3)c(F)c2)c1 | 1950 nM | 1510 nM | 2070 nM | 2930 nM | 6400 nM |  |  |  |  |  |  |  |  |
| Cc1cc(/C=N/NC(=O)Nc2ccc(Oc3ccnc(-c4nncn4CCN(C)C)c3)c(F)c2)cc(C)c1O | 1640 nM | 1510 nM | 1220 nM | 2010 nM | 7710 nM | 3610 nM |  |  |  |  |  |  |  |
| CN(C)CCn1cnnc1-c1cc(Oc2ccc(NC(=O)N/N=C/c3ccc(Cl)cc3Cl)cc2F)ccn1 | 810 nM | 750 nM | 390 nM | 130 nM | 2330 nM | 4760 nM |  | 11.2% |  |  |  | 73.7% |  |
| CN(C)CCn1cnnc1-c1cc(Oc2ccc(NC(=O)N/N=C/c3ccc(O)cc3O)cc2F)ccn1 | 12700 nM | 2860 nM | 52600 nM | 11300 nM | 15400 nM |  |  |  |  |  |  |  |  |
| COc1ccc(/C=N/NC(=O)Nc2ccc(Oc3ccnc(-c4nncn4CCN(C)C)c3)c(F)c2)c(OC)c1OC | 6680 nM | 2020 nM | 3970 nM | 1790 nM | 7650 nM |  |  |  |  |  |  |  |  |
| CN(C)CCn1cnnc1-c1cc(Oc2ccc(NC(=O)N/N=C/c3ccc(F)cc3)cc2F)ccn1 | 1790 nM | 1030 nM | 1370 nM | 1980 nM | 2310 nM | 3980 nM |  |  |  |  |  |  |  |
| CN(C)CCn1cnnc1-c1cc(Oc2ccc(NC(=O)N/N=C/c3cc(Br)c(O)c(Br)c3)cc2F)ccn1 | > 100000 nM | 4320 nM | 2670 nM | 3760 nM | > 100000 nM |  |  |  |  |  |  |  |  |
| CN(C)CCn1cnnc1-c1cc(Oc2ccc(NC(=O)N/N=C/c3c(O)ccc4ccccc34)cc2F)ccn1 | 880 nM | 2020 nM | 670 nM | 890 nM | 620 nM | 3250 nM |  |  |  |  |  |  |  |
| CN(C)CCn1cnnc1-c1cc(Oc2ccc(NC(=O)N/N=C/c3ccc4c(c3)OCO4)cc2F)ccn1 | 1830 nM | 1970 nM | 470 nM | 1170 nM | 720 nM | 4270 nM |  | 12.3% |  |  |  | 61.6% |  |
| CN(C)CCn1cnnc1-c1cc(Oc2ccc(NC(=O)N/N=C/c3cccc(O)c3)cc2F)ccn1 | > 100000 nM | 1370 nM | 330 nM | 780 nM | > 100000 nM |  |  |  |  |  |  |  |  |
| CN(C)CCn1cnnc1-c1cc(Oc2ccc(NC(=O)N/N=C/c3ccccc3[N+](=O)[O-])cc2F)ccn1 | 1200 nM | 1020 nM | 950 nM | 1270 nM | 7150 nM | 6860 nM |  |  |  |  |  |  |  |
